ChEMBL document CHEMBL1148278 (J Med Chem, 2004)

How the values were obtained:
Saccharomyces cerevisiae = assay: Toxicity against Saccharomyces cerevisiae assessed as growth inhibition in complete medium
[1] = target: NAD-dependent histone deacetylase SIR2 (Saccharomyces cerevisiae S288c) (UniProt P06700); assay: Sirtuin 2 inhibitory activity and was reported as minimum growth-stimulating concentration in Saccharomyces cerevisiae
Method in brief: (§1)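 Telomeric-silencing growth assay in S. cerevisiae UCC2210 (adh4::URA3-TEL VII-L), ca. 13 500 cells/well, in synthetic complete medium lacking uracil. Compound at 150 μM to 73 nM final, DMSO ≤2%, 30 °C for about 40–48 h. OD660 read, initial background subtracted. MGC is the concentration giving 10% of the reference maximal growth. Triplicate, ±1 SD.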

[2] = target: NAD-dependent histone deacetylase SIR2 (Saccharomyces cerevisiae S288c) (UniProt P06700); assay: In vitro inhibition of sirtuin 2 was evaluated using yeast whole cell lysates at 75 uM; values are per cent of control
[3] = target: NAD-dependent histone deacetylase SIR2 (Saccharomyces cerevisiae S288c) (UniProt P06700); assay: Selectivity index was reported as the ratio of the MGC to IC50 value
[4] = Half-life period was determined; format: ADME
Method in brief: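 Hydrolysis followed by HPLC at 280 nm. 100 μM compound, made from 30 mM DMSO stock, in complete medium lacking uracil (pH 4.2-4.3, unadjusted). Half-life derived from the pseudo-first-order hydrolysis rate constant.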

[5] = target: NAD-dependent histone deacetylase SIR2 (Saccharomyces cerevisiae S288c) (UniProt P06700); assay: Tested for Sir2 inhibitory activity and was reported as minimum growth-stimulating concentration in Saccharomyces cerevisiae
Method in brief: as §1

[6] = target: NAD-dependent histone deacetylase SIR2 (Saccharomyces cerevisiae S288c) (UniProt P06700); assay: Tested for Sirtuin 2 inhibitory activity and was reported as minimum growth-stimulating concentration in Saccharomyces cerevisiae
Method in brief: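 Cell-based telomeric silencing read-out in yeast strain UCC2210 (Mata ppr1 adh4::URA3-TEL VII-L), about 13 500 cells per well, grown in synthetic complete medium lacking uracil. Compounds tested at 150 µM to 73 nM, with at most 2% DMSO. Incubation at 30 °C for about 40–48 h. Growth read as OD660 minus initial background. MGC is the concentration giving 10% of reference maximal growth. Triplicate, ±1 SD.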

NAD-dependent histone deacetylase SIR2 (Saccharomyces cerevisiae S288c), sequence (P06700 whole entry): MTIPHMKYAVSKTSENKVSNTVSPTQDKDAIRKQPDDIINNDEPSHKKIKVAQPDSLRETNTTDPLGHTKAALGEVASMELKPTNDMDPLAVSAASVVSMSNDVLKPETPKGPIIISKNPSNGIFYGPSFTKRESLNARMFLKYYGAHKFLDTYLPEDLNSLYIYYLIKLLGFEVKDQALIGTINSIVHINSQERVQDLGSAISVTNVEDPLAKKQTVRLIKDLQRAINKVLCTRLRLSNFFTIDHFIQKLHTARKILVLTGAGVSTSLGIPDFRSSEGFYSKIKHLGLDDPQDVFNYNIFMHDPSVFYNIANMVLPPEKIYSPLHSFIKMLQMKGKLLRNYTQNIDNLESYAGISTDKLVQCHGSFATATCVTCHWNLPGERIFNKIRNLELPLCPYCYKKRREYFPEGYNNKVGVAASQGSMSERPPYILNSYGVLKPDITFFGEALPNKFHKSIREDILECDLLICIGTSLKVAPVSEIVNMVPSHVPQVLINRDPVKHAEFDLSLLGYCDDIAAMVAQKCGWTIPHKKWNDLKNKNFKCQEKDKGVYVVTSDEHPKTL

Compound | IC50 (Saccharomyces cerevisiae) | MGC [1] | residual activity [2] | SI [3] | half-life [4] | MGC [5] | MGC [6] | T1/2 [4]
O=C(O)CCc1c(O)ccc2ccccc12 | ≥ 150 µM | > 150 µM | 87% | – | – | – | – | –
COc1ccc2c3c(ccc2c1)OC(=O)CC3 | 73 µM | 13.8 µM | 84% | 5 | – | – | – | –
O=C1CCc2c(ccc3ccc(O)cc23)O1 | 134 µM | 48 µM | – | 3 | – | – | – | –
O=C(COc1cccc2ccccc12)ON1C(=O)CCC1=O | ≥ 150 µM | > 150 µM | – | – | – | – | – | –
O=C1CCc2c(ccc3c4c(ccc23)OC(=O)CC4)O1 | – | > 150 µM | 87% | – | – | – | – | –
CNC(=O)CCc1c(O)ccc2ccccc12 | ≥ 150 µM | 5.8 µM | – | > 26 | – | – | – | –
O=C1CCc2c(c(OCc3ccccc3)cc3ccccc23)O1 | 27 µM | 0.97 µM | 17% | 29 | – | – | – | –
O=C1CCc2c(ccc3ccc4c(c23)CCC(=O)O4)O1 | ≥ 150 µM | > 150 µM | – | – | – | – | – | –
COc1cc2c(c3ccccc13)CCC(=O)O2 | 44 µM | 1.8 µM | – | 24 | – | – | – | –
COc1cc2ccccc2c2c1OC(=O)CC2 | 128 µM | 1.5 µM | – | 85 | – | – | – | –
O=C1CCc2c(ccc3ccccc23)S1 | 25 µM | > 150 µM | – | – | 13 h | – | – | –
CCOC(=O)C1Cc2c(ccc3ccccc23)OC1=O (configuration not stated) | ≥ 150 µM | > 150 µM | 66% | – | – | – | – | –
C=CCC1Cc2c(ccc3ccccc23)OC1=O (configuration not stated) | – | > 150 µM | 86% | – | – | – | – | –
OCCCc1c(O)ccc2ccccc12 | ≥ 150 µM | > 150 µM | 88% | – | – | – | – | –
COC(=O)CCc1c(O)ccc2ccccc12 | – | 5.2 µM | 75% | – | – | – | – | –
NC(=O)CCc1c(O)ccc2ccccc12 | 125 µM | 0.79 µM | 80% | 158 | – | – | – | –
O=C1CCc2c(ccc3c(O)cccc23)O1 | ≥ 150 µM | 16 µM | – | > 107 | – | – | – | –
O=C1CCc2cc3ccccc3cc2O1 | ≥ 150 µM | 15 µM | 85% | 10 | – | – | – | –
O=C1CCc2c(ccc3cc(O)ccc23)O1 | ≥ 150 µM | 38 µM | 85% | > 39 | – | – | – | –
O=c1ccc2ccccc2o1 | – | – | 74% | – | – | > 150 µM | – | –
CC(C)CC1Cc2c(ccc3ccccc23)OC1=O (configuration not stated) | – | > 150 µM | – | – | – | – | – | –

Compound | IC50 (Saccharomyces cerevisiae) | MGC [1] | residual activity [2] | SI [3] | half-life [4] | MGC [5] | MGC [6] | T1/2 [4]
O=c1ccc2c(ccc3ccccc32)o1 | 86 µM | > 150 µM | 73% | – | > 100 h | – | – | –
O=C1CCc2ccccc2O1 | – | 0.85 µM | 15% | – | – | – | – | –
O=C1Cc2ccccc2O1 | ≥ 150 µM | 24 µM | 89% | > 6 | – | – | – | –
O=C1CCCc2c(ccc3ccccc23)O1 | 12 µM | > 150 µM | 82% | – | 49.5 h | – | – | –
COc1cccc2c3c(ccc12)OC(=O)CC3 | – | 5.5 µM | – | – | – | – | – | –
O=C1CCc2c(cc(O)c3ccccc23)O1 | – | 11 µM | – | – | – | – | – | –
O=C1CCc2c(c(O)cc3ccccc23)O1 | 111 µM | 0.69 µM | – | 161 | – | – | – | –
O=C1CCc2ccc3ccccc3c2O1 | 65 µM | 2.4 µM | 87% | 27 | 6.9 h | – | – | –
CCN(CC)C(=O)CCc1c(O)ccc2ccccc12 | 125 µM | > 150 µM | 88% | – | – | – | – | –
O=C1OC(=O)c2cccc3cccc1c23 | – | > 150 µM | 94% | – | – | – | – | –
O=C1Cc2c(ccc3ccccc23)O1 | 59 µM | > 150 µM | – | – | 12.2 h | – | – | –
COc1ccc2ccc3c(c2c1)CCC(=O)O3 | – | > 150 µM | – | – | – | – | – | –
O=C1CC(c2ccccc2)c2c(ccc3ccccc23)O1 (configuration not stated) | – | > 150 µM | 90% | – | – | – | – | –
O=C1CCc2c(c3c(c4ccccc24)CCC(=O)O3)O1 | 89 µM | 4.9 µM | 80% | 18 | – | – | – | –
CC1Cc2c(ccc3ccccc23)OC1=O (configuration not stated) | 52 µM | 5.4 µM | 94% | 10 | – | – | – | –
O=C1CCc2c(ccc3ccccc23)O1 [SPLITOMICIN] | – | – | 66% | – | 7.5 h | – | 0.49 µM | –
O=C1CCc2c(c3oc(=O)ccc3c3ccccc23)O1 | ≥ 150 µM | – | 83% | > 29 | – | 5.1 µM | – | –
O=C1CCCc2c1ccc1ccccc21 | 81 µM | > 150 µM | – | – | – | – | – | –
CC(C)(C)OC(=O)NCCOCCOc1cc2ccccc2c2c1OC(=O)CC2 | 86 µM | 6.4 µM | – | 13 | – | – | – | –
O=C1CCc2c(ccc3ccccc23)N1 | ≥ 150 µM | > 150 µM | 92% | – | – | – | – | No hydrolysis obsd
O=C1CCc2ccc3c(O)cccc3c2O1 | ≥ 150 µM | 21 µM | – | > 7 | – | – | – | –
